Results on one compound are retold here after PMC6231235 (Science translational medicine, 2017).

In the assay the test system is human FXa. Put plainly: In vitro neutralization of anti-FXa activity by protamine. The following applies: sample at 25 x IC50, protamine 0 to 90 μg/ml. It is filed as biochemical. An outline of the steps: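 Human plasma is combined with a fixed test-compound stock set per construct and protamine chloride in PBS (0 to 90 μg/ml solutions), then held 5 min at room temperature. The mixture then goes into the chromogenic anti-FXa assay: human FXa for 4 min at room temperature, S-2765 substrate, and A405 read continuously for 5 min.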

Regarding `CO[C@H]1O[C@H](COS(=O)(=O)O)[C@@H](O[C@@H]2O[C@@H](C(=O)O)[C@@H](O[C@H]3O[C@H](COS(=O)(=O)O)[C@@H](O[C@@H]4O[C@H](C(=O)O)[C@@H](O[C@H]5O[C@H](COS(=O)(=O)O)[C@@H](O)[C@H](O)[C@H]5NS(=O)(=O)O)[C@H](O)[C@H]4O)[C@H](OS(=O)(=O)O)[C@H]3NS(=O)(=O)O)[C@H](O)[C@H]2OS(=O)(=O)O)[C@H](O)[C@H]1NS(=O)(=O)O` [Fondaparinux], the “neutralization of anti-FXa activity by protamine in vitro” value is “completely insensitive”.
